# Screening results from PubChem BioAssay.
# Most compounds without a hit are left out; they make up all but 3.5% or so of the library.
# PglD DTNB – PglD (C. jejuni) enzyme inhibition | purified PglD enzyme, DTNB colorimetric CoA detection | inhibition, % at 12.5 µM | 360,000 tested, 0.098% active | AID 602405; in the data active = inhibition above about 16%, passing the limit was not always enough; inconclusive = no clear call, values can overlap the other calls
# DENV2 CPE rescue – DENV2-induced cell death inhibition; DENV2-infected cells, cytopathic effect rescue, plate reader; CPE inhibition, % at 9.99 µM; 350,000 tested, 1.7% active; AID 651640; in the data active = CPE inhibition above about 20%, passing the limit was not always enough; inconclusive = no clear call, values can overlap the other calls; tested in BHK-21 cells;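 also: 0% = median of neutral control wells and 100% = median of positive control wells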
# Env fusion inh – inhibitors of HIV Env-mediated cell fusion; HeLa-JRFL Env/CEM21 cell fusion, luciferase; inhibition, % at 12.3 µM; 360,000 tested, 1.1% active;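 active = mean replicate inhibition score of at least 50 and every replicate individually at or above 50; inconclusive = only one of the two criteria met; inactive = mean below 50 and not all replicates reaching 50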;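 also: 0% = plate neutral controls and 100% = maraviroc near 300 nM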
# PGC1a acetyl inh – PGC1a acetylation modulation, inhibitor mode | U2OS PGC1a acetylation, AlphaScreen anti-acetyl-lysine; with virally co-expressed GCN5 acetyltransferase | 350,000 tested, 0.17% active | inhibition, % at 15.6 µM | AID 651687;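 active = every replicate shows inhibition of at least 40%; inconclusive = mean inhibition at least 40% but some replicate below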;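 also: 0% = neutral control wells and 100% = positive control wells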
# Ecoli rRNA inh – selective bacterial rRNA inhibition in E. coli; E. coli WT GFP vs humanized-ribosome RFP mutants, fluorescence, 24 h; hits give low values; DMSO median 0, no signal -100; GFP signal change (wild-type ribosome), % (no concentration beside the values); 350,000 tested, 1.6% active; AID 720706;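 active = significant combined selectivity score with lowered wild-type GFP, culture density cut under 30%, mutant RFP and density less affected; inactive = any of these conditions unmet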
# FN deposit inh – fibronectin deposition inhibition | inhibition, % at 12.6 µM | AH1F fibroblasts, Alexa488-fibronectin deposition fluorescence, overnight | 350,000 tested, 0.086% active;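 active = mean inhibition across replicates of 30% or more, regardless of how many single replicates reach that level; inconclusive = mean under 30% yet at least half of replicates reach 30%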;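 also: positive control wells lacked labelled fibronectin entirely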
#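 Assay system: AH1F fibroblasts / Quantity: 10000 cells per well / Medium: DMEM plus 2% serum, read in PBS / Reagent: labelled fibronectin 24 nM / Dosing: single dose, pinned / Times: 1 h cell attachment, overnight exposure to compound and label / Signal: fluorescence, ex 485 nm, em 525 nm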
# * marks the source's active call; other numbers are inactive results; ? = inconclusive; nt = no result given; ! = not confirmed by another sample; [ ] = dose if it differs, or a comment.
SMILES,PglD DTNB,DENV2 CPE rescue,Env fusion inh,PGC1a acetyl inh,Ecoli rRNA inh,FN deposit inh
Nc1[nH]c(C(=O)c2ccc(Br)cc2)c(-c2ccccc2Br)c1C(=O)NCCc1c[nH]c2ccccc12,nt,-9,-4,nt,2,-9
COc1cccc(/C=N/NC(=O)c2ccc(N3CCCC3=O)cc2)c1,-3,6,-97,16,-19*,7
CNC[C@@H]1Oc2c(NC(=O)C3CCCCC3)cccc2C(=O)N([C@H](C)CO)C[C@H]1C,0,2,-13[16.7 µM],17,2,-13
C[C@@H]1CCCCO[C@@H](CN(C)C(=O)CCC(F)(F)F)[C@H](C)CN([C@@H](C)CO)C(=O)c2cc(NC(=O)Nc3ccccc3)ccc2O1,3,2,-7[16.7 µM],10,-2,6
COCC(=O)N1C[C@@H](C)[C@@H](OC)CN(C)C(=O)c2ccc(NC(=O)c3cc(C)on3)cc2OC[C@H]1C,0,11,nt,-3,1,-1
Cc1c(Cc2ccccc2)sc(NC(=O)C(C)(C)C)c1C(N)=O,nt,nt,3,nt,-30*,19
Cc1ccc(O)c(C2=NCCNC(C(F)(F)C(F)F)=C2)c1,1,nt,4,nt,nt,0
CO[C@H]1CN(C)C(=O)c2ccc(NC(=O)c3ccccc3)cc2OC[C@H](C)NC[C@@H]1C,nt,39*,nt,-1,2,-7
CC1CCCCN1CCCNC(=O)c1ccc2nc(N3CCCCC3)sc2c1 (stereo not drawn),1,25*,-74,-8,11,3
O=C(NC(c1ccc(F)cc1)c1ccc2ccccc2n1)C1CCN(CCOc2ccc(Cl)cc2)CC1 (stereo not drawn),1,9,77*,4,nt,3
Fc1ccc(NC(=S)N2CCN(c3ccccn3)CC2)cc1Cl,-6,-5,13,-8,-22*,0
CCOC(=O)C1=C[C@@H](C(C)(C)C)N(S(=O)(=O)c2ccc([N+](=O)[O-])cc2)[C@H]1c1cccc(Cl)c1,nt,-1,71*,nt,20,-8
Cn1cnc(S(=O)(=O)N[C@H]2C=C[C@H](CC(=O)N3CCN(c4ccccc4)CC3)O[C@H]2CO)c1,1,8,nt,7,1,-14
CC1CCN(Cc2c(C(=O)N/N=C/c3ccccc3O)nnn2-c2nonc2N)CC1,4,3,63*,8,3,7
CC(C)(C)OC(=O)C[C@@H]1C/C=C\C[C@H](CC(=O)NCCO)C(=O)N2CCC[C@H]2COC1=O,6,83*,-1,7,7,2
CC(C)NC(=O)N1C[C@H]2[C@@H](c3ccccc31)[C@@H](CO)N2C(=O)C1CCCC1,-3,1,nt,-11,1,nt
COc1ccc(CC2C(=O)NC(C)C(=O)N(C)C3Cc4ccc(cc4)Oc4cc(ccc4O)CC(C(=O)NC(C)C(=O)NC(C)C(=O)N2C)N(C)C3=O)cc1 (stereo not drawn),nt,?,77*,70*,12,22
CCCCNC(=O)C[C@@H]1C[C@@]2(C(=O)OC)CCCCC=C2N(CCC2=CCCCC2)C1=O,nt,80*,15,nt,-32,7
COc1ccc(CN(C)C[C@@H]2Oc3ccc(NS(=O)(=O)c4cccs4)cc3C(=O)N([C@H](C)CO)C[C@H]2C)cc1,nt,31*,11[16.7 µM],1,4,0
O=C(Nc1ccc(C(=O)OC[C@@H]2CCCN3CCCC[C@H]23)cc1)c1cccc(Br)c1,nt,-1,nt,nt,-44*,2
C[C@H](CO)N1C[C@H](C)[C@H](CN(C)Cc2ccc(C(=O)Nc3ccccc3N)cc2)Oc2ccc(NC(=O)Cc3ccccc3)cc2CC1=O,nt,32*,nt,-7,-4,nt
CC=Cc1ccc2n(c1=O)C[C@H]1[C@H](CO)[C@@H](C(=O)N[C@H](C)c3ccccc3)[C@@H]2N1Cc1ccccc1 (mixture of isomers),nt,4,nt,9,-7,nt
CC(C)C[C@H]1CNC(=S)N1C[C@H]1CCCN1C[C@H](CC(C)C)N1C[C@H](Cc2ccc(O)cc2)N(CCc2ccccc2)C1=S,0,39*,5,7,3,nt
C[C@H](CO)N1C[C@H](C)[C@@H](CN(C)C(=O)Nc2ccc(C(F)(F)F)cc2)OCCCC[C@H](C)Oc2ccc(NS(=O)(=O)c3cccs3)cc2C1=O,0,94*,24[16.7 µM],21,-1,nt
CCCC#Cc1ccc([C@@H]2[C@H]3CN(Cc4cncnc4)CCCCN3[C@H]2CO)cc1,4,29*,nt,-1,1,nt
SMILES,PglD DTNB,DENV2 CPE rescue,Env fusion inh,PGC1a acetyl inh,Ecoli rRNA inh,FN deposit inh
C[C@@H]1CN([C@@H](C)CO)C(=O)c2cc(NS(=O)(=O)c3cn(C)cn3)ccc2O[C@@H](C)CCCCO[C@@H]1CN(C)C(=O)Nc1ccccc1,-4,4,-15[16.7 µM],5,-1,-7
O=C(O)c1cccc(Oc2ccc([N+](=O)[O-])cc2)c1,0,nt,4,nt,nt,11
CCOc1ccc(CN(C)CC(=O)Nc2cccc3ccccc23)cc1OC,-1,12,13,-5,-24*,-6
O=C(COC(=O)CCCC1=NS(=O)(=O)c2ccccc2N1)Nc1ccccc1,2,-1,5,-23,-4,-3
Cc1noc(C)c1NC(=O)Nc1cccc2c1O[C@H](CN(C)S(=O)(=O)c1ccc(F)cc1)[C@@H](C)CN([C@@H](C)CO)C2=O,0,32*,nt,0,-1,nt
C[C@@H]1CC[C@@]23COC(=O)C2=CCC[C@@H]3[C@@]1(C)CC/C(=C/CO)CO,-6,18,nt,-5,-14,nt
CC1=CCC[C@@H]2[C@@](C)(CC/C(C)=C/C(=O)O)[C@H](C)CC[C@@]12C,6,25*,-17,nt,-2,4
C[C@H](CO)N1C[C@H](C)[C@@H](CN(C)Cc2ccc3c(c2)OCO3)Oc2ccc(NC(=O)CCCCCC(=O)Nc3ccccc3N)cc2C1=O,nt,28*,nt,1,-4,nt
COc1ccc(CNc2oc(COc3ccc(Cl)cc3)nc2C#N)cc1,-1,nt,?,nt,nt,nt
COc1ccc(-c2ccc(C3[C@H]4CNC[C@@H]3N4C(=O)Nc3ccc4c(c3)OCO4)cc2)cc1 (stereo partly drawn),nt,25*!,nt,nt,-6,5
N/C(=N\OC(=O)c1ccc(Cl)cc1Cl)c1ccccn1,0,nt,22,nt,nt,1
CCOC(=O)c1ccc(NC(=O)c2c(C)[nH]c(C(=O)OCC)c2C)cc1,7,nt,1,5,nt,nt
COc1ccc(NC(=O)Nc2cccc3c2O[C@H](CN(C)C(=O)NC2CCCCC2)[C@H](C)CN([C@@H](C)CO)C3=O)cc1,0,88*,-18[16.7 µM],5,-5,3
O=C(O)c1cccc(Nc2cc(Cl)c3nonc3c2[N+](=O)[O-])c1,nt,?,-4,nt,-13,3
CC=Cc1ccc2n(c1=O)C[C@H]1[C@H](CO)[C@@H](C(=O)NCCC)N(CCC(F)(F)F)[C@@H]21 (mixture of isomers),6,2,nt,4,0,nt
COCC(=O)Nc1ccc2c(c1)C(=O)N(C)C[C@H](OC)[C@@H](C)CN(C(=O)c1ccccn1)[C@@H](C)CO2,1,16,nt,-8,-1,-29
